Here are results for 8 molecules from ChEMBL document CHEMBL2010657, “Cytotoxic angucycline class glycosides from the deep sea actinomycete Streptomyces lusitanus SCSIO LR32” (J Nat Prod, 2012).

Molecules are shown by their SMILES. Bounds are passed on as bounds.

What all share (type): functional, cell-based
For one experiment, the system named is MCF7. Put plainly: Cytotoxicity against human MCF7 cells after 48 hrs by MTT assay. Conditions: MCF7, 48 h. In short, it runs like this:
(§1)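 Cells grown in RPMI 1640 with 10% FBS at 37 °C, 5% CO2. Seeded at 2 × 10^3 cells/well and allowed 12 h before adding compounds in DMSO at various concentrations. After 48 h exposure, MTT (1 mg/mL in PBS) added for 4 h at 37 °C. Formazan dissolved in DMSO and read at A550. Viability taken as treated/untreated A550 × 100. IC50 reported. 5-FU and doxorubicin served as positive controls.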
Background: Tetrazolium assays rely on reduction of a dye to a coloured formazan, in cell work by metabolically active cells.

The test system of another experiment is HepG2. The experiment is described as follows: Cytotoxicity against human HepG2 cells after 48 hrs by MTT assay. The conditions noted are these: HepG2, 48 h. In outline:
as §1

The subject of a further experiment is NCI-H460. Put plainly: Cytotoxicity against human NCI-H460 cells after 48 hrs by MTT assay. Conditions: NCI-H460, 48 h. In outline:
as §1

The subject of another experiment is HeLa. The experiment is described as follows: Cytotoxicity against human HeLa cells after 48 hrs by MTT assay. In outline:
as §1

The test system of a further experiment is B16. Put plainly: Cytotoxicity against mouse B16 cells after 48 hrs by MTT assay. The conditions noted are these: B16, 48 h. In outline:
as §1

The next experiment has as its system SW1990. The experiment is described as follows: Cytotoxicity against human SW1990 cells after 48 hrs by MTT assay. Conditions: SW1990, 48 h. In outline:
as §1

Regarding `COc1cccc2c1C(=O)c1c(O)c3c(c(O)c1C2=O)C[C@@](O)(C(=O)CO)C[C@@H]3O[C@H]1C[C@H](N)[C@H](O)[C@H](C)O1` [DOXORUBICIN], the IC50 in the experiment with MCF7 was 6.9 µM; with HepG2 it was 7.1 µM; with NCI-H460, 11 µM; with HeLa it was 5.3 µM; with B16 it was 1.7 µM; with SW1990, greater than 100 µM.
Take `O=c1[nH]cc(F)c(=O)[nH]1` [FLUOROURACIL]: the half-inhibitory concentration (IC50) with MCF7 worked out at 35 µM; in the experiment with HepG2, 34 µM; in the experiment on NCI-H460 it was 29 µM; in the experiment with HeLa, 43 µM; in the experiment with B16, 33 µM; in the experiment with SW1990, 45 µM.
As for `C[C@@H]1O[C@@H](O[C@H]2CC[C@H](O[C@H]3[C@H](O)C[C@H](c4ccc5c(c4O)C(=O)c4ccc(C[C@](C)(CC(=O)O)O[C@H]6CC[C@H](O[C@H]7CCC(=O)[C@H](C)O7)[C@H](C)O6)c(O)c4C5=O)O[C@@H]3C)O[C@H]2C)CCC1=O` [GRINCAMYCIN B], the IC50 in the experiment with MCF7 is 12 µM; in the experiment on HepG2, 8.5 µM; in the experiment with NCI-H460, greater than 100 µM; in the experiment on HeLa it was 6.4 µM; in the experiment with B16, 2.1 µM; in the experiment with SW1990 it was 11 µM.
For `C[C@@H]1O[C@@H](O[C@H]2CC[C@H](O[C@H]3[C@H](O)C[C@H](c4ccc5c(c4O)C(=O)c4ccc(C[C@@](C)(O)CC(=O)O)c(O)c4C5=O)O[C@@H]3C)O[C@H]2C)CCC1=O` [GRINCAMYCIN C], the IC50 with MCF7 is 11 µM; in the experiment with HepG2 it was 31 µM; with NCI-H460, greater than 100 µM; in the experiment with HeLa, greater than 100 µM; in the experiment on B16, greater than 100 µM; in the experiment with SW1990, 31 µM.
Take `C[C@@H]1O[C@@H](O[C@H]2CC[C@H](O[C@@](C)(CC(=O)O)Cc3ccc4c(c3O)C(=O)c3ccc([C@H]5C[C@H]6O[C@H]7CC(=O)[C@H](C)O[C@H]7O[C@@H]6[C@@H](C)O5)c(O)c3C4=O)O[C@H]2C)CCC1=O` [GRINCAMYCIN D]: the IC50 in the experiment on MCF7 stood at 6.1 µM; with HepG2, 9.7 µM; in the experiment on NCI-H460 it was 30 µM; with HeLa, 12 µM; in the experiment with B16, 9.7 µM; with SW1990, 22 µM.
`C[C@@H]1O[C@@H](O[C@H]2CC[C@H](O[C@H]3[C@H](O)C[C@H](c4ccc5c(c4O)C(=O)c4cc6c(c(O)c4C5=O)C[C@@](C)(O[C@H]4CC[C@H](O[C@H]5CCC(=O)[C@H](C)O5)[C@H](C)O4)CC6=O)O[C@@H]3C)O[C@H]2C)CCC1=O` [GRINCAMYCIN E]: the IC50 in the experiment on MCF7 is 8.7 µM; in the experiment on HepG2, 11 µM; in the experiment with NCI-H460, greater than 100 µM; in the experiment on HeLa it was 11 µM; with B16, 5.4 µM; in the experiment on SW1990, 16 µM.
`C[C@@H]1O[C@@H](O[C@H]2CC[C@H](O[C@@H]3C[C@H](C4=Cc5c(-c6ccc(O)cc6)c(=O)oc6c7c(c(O)c(c56)C4=O)C=C[C@]4(O)C[C@@](C)(O[C@H]5CC[C@H](O[C@H]6CCC(=O)[C@H](C)O6)[C@H](C)O5)CC(=O)[C@]74O)O[C@H](C)[C@H]3O)O[C@H]2C)CCC1=O` [GRINCAMYCIN F]: the 50% inhibitory concentration (IC50) in the experiment with MCF7, in the experiment with HepG2, in the experiment with NCI-H460, in the experiment with HeLa, in the experiment on B16 and in the experiment on SW1990 was greater than 100 µM throughout.
In the case of `C[C@@H]1O[C@@H](O[C@H]2CC[C@H](O[C@H]3[C@H](O)C[C@H](c4ccc5c(c4O)C(=O)C4=C(C5=O)[C@@]5(O)C(=O)C[C@](C)(O[C@H]6CC[C@H](O[C@H]7CCC(=O)[C@H](C)O7)[C@H](C)O6)C[C@@]5(O)C=C4)O[C@@H]3C)O[C@H]2C)CCC1=O` [GRINCAMYCIN], the IC50 with MCF7 was determined as 2.1 µM; in the experiment on HepG2, 5.3 µM; with NCI-H460, 11 µM; in the experiment with HeLa, 5.3 µM; in the experiment on B16, 1.1 µM; in the experiment with SW1990 it was 6.4 µM.

As a reminder, the IC50 is the concentration that gives 50% inhibition. Lower therefore signals greater potency in that assay.
